According to PubChem BioAssay:
The source made the active and inactive calls.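 The calls were made as follows, unless noted: active = NADPH fluorescence slope more negative than the mean of all samples by about 3 SD, 99.7% confidence; inactive = the rest.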

Tests used:
[1] = inhibitors of TNFa-induced NFkB p65 translocation, primary screen, imaging, HUVEC, MLSMR starter and 10KST1 sets (AID 438;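 active = inhibition above 20% together with a positive visual image hit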;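 also: compound added about 3h40 before a 20 min TNFalpha stimulation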;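 as to inhibition: signal is the nuclear over cytoplasmic p65 intensity ratio per well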); conditions: HUVEC TNFa-induced p65 nuclear translocation; cell count: measured here: nuclei count (cytotoxicity indicator), at 2.08 µM; inhibition: at 2 µM, stronger effect = higher value, 0% TNFa-plus-vehicle, 100% no-TNFa wells
[2] = inhibitors of mutant huntingtin aggregation, primary screen, imaging, exon1htt(103Q)mCFP cells, high-content imaging (AID 483;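 active = visual image review flags a hit and inhibition of aggregation exceeds 20%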;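 also: compound exposure lasted 3 days before fixation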;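 as to nuclei count: percent of the per-plate median nuclei count of sample wells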); conditions: exon1htt(103Q)mCFP cell line, aggregate imaging, at 2 µM; inhibition of aggregation: stronger effect = higher value; nuclei count: measured here: cell count, toxicity
[3] = inhibitors of E-selectin induction by TNFa, primary screen, imaging, HUVEC, immunofluorescence, MLSMR starter and 10KST1 sets (AID 487;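 active = visually confirmed hit in the image check and inhibition above 20%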;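 as to inhibition: signal is fraction of cell area covered by stained E-selectin grains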;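 as to nuclei count: 100% = median nuclei count of all wells on the same plate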); conditions: HUVEC TNFalpha-induced E-selectin immunofluorescence imaging, at 2 µM; inhibition: stronger effect = higher value; nuclei count: measured here: cell number, toxicity
[4] = target: Voltage-gated potassium channel subunit beta-2 (Rattus norvegicus) (UniProt P62483); experiment: KvBeta enzyme negative modulators, primary screen, biochemical, NADPH fluorescence (AID 622;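 active = fluorescence slope higher than the sample average by over 3 SD, cut at about -0.22 in these data, passing the limit was not always enough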;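 also: slope of raw intensity against log time taken from 70 to 1610 s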); conditions: recombinant KvBeta, 4-cyanobenzaldehyde reduction, at 10 µM, stronger effect = higher value
[5] = target: Voltage-gated potassium channel subunit beta-2 (Rattus norvegicus) (UniProt P62483); experiment: KvBeta positive modulators, primary screen, biochemical, NADPH fluorescence (AID 623); conditions: Recombinant KvBeta, NADPH fluorescence decrease slope, 10 min; at 10 µM; stronger effect = lower value;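 also: fluorescence intensity change per second fitted from 20 to 320 s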
[6] = target: Muscarinic acetylcholine receptor M4 (Homo sapiens) (UniProt P08173); experiment: compounds altering M4/GIRK thallium flux, either direction, primary screen, M4 allosteric agonist project, cell-based, HEK293 M4/GIRK, BTC-AM (AID 625;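 active = fluorescence slope after compound addition differing from the mean of all tested samples at 99.7% confidence, mostly higher but some lower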;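 also: thallium influx through GIRK channels coupled to M4 in HEK293 cells with BTC-AM dye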); conditions: at 10 µM, actives lie on both sides
How it was run: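 Material – HEK293 cells with M4 receptor and GIRK channels · Buffer or medium – pH 7.3 thallium assay buffer · Doses – one dose, 10 µM final · Timing – cells overnight at 37 °C, BTC-AM loading 1 h, reads 2 min total · Measured by – kinetic fluorescence with BTC-AM dye · Controls – carbachol and DMSO controls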

[7] = inhibitors of Sendai virus-induced IRF3 signaling, primary screen, TLR/RLR signaling modifier project, cell-based, Sendai virus stimulus, luciferase, 10K MLSCN set (AID 602276;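 active = inhibition at or above 50% at 10 µM; inactive = inhibition below 50%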;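 also: firefly luciferase from ISG56 promoter only with Renilla not read in this screen; 0% = Sendai virus plus DMSO and 100% = medium plus DMSO without virus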); conditions: HEK293 RL24 IRF3 luciferase reporter, at 10 µM, stronger effect = higher value
[8] = inhibitors of poly I:C-induced TLR3 signaling, primary screen, cell-based, poly I:C stimulus, luciferase, 10K MLSCN set (AID 602277;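 active = inhibition of the reporter signal at or above 50%; inactive = inhibition below 50%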); conditions: HEK293-TLR3 RL24 IRF3 luciferase reporter, at 10 µM, stronger effect = higher value

Voltage-gated potassium channel subunit beta-2 (Rattus norvegicus), sequence (P62483 whole entry, looked up): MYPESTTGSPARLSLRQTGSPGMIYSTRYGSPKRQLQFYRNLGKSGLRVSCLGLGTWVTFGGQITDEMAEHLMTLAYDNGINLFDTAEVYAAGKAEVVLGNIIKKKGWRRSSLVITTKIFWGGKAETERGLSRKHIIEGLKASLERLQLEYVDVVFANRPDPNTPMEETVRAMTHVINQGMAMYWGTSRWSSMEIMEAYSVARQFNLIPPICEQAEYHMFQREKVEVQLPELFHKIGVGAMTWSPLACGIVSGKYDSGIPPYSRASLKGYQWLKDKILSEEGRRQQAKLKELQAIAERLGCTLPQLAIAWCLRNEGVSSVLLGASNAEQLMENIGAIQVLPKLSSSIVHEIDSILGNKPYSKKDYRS
Muscarinic acetylcholine receptor M4 (Homo sapiens), sequence (P08173 whole entry, looked up): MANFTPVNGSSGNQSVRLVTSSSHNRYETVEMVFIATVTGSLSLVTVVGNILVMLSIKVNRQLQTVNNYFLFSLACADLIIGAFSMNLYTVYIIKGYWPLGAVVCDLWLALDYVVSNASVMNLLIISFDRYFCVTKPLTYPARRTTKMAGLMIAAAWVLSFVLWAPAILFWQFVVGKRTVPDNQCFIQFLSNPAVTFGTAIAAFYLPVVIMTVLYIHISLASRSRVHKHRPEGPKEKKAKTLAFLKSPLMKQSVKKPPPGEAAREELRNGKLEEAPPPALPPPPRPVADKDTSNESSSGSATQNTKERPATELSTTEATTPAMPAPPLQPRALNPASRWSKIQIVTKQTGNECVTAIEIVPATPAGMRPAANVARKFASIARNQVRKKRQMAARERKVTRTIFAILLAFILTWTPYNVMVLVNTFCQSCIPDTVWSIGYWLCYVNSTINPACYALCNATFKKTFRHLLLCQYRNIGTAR

SMILES	cell count [1]	inhibition [1]	inhibition of aggregation [2]	nuclei count [2]	inhibition [3]	nuclei count [3]	fluorescence slope [4]	NADPH fluorescence slope [5]	fluorescence slope [6]	inhibition [7]	inhibition [8]
Cc1[nH]c(=O)[nH]c(=O)c1S(=O)(=O)N1c2ccc(F)cc2CCC1C (centres undefined)	307	-3.4% (inactive)	-5% (inactive)	112%	-175% (inactive)	96.2%	-0.461 (inactive)	-3.2e-05 (inactive)	0.00639 (inactive)	9.62% (inactive)	21.9% (inactive)
CCOC(=O)c1sc(NC(=O)CNC(=O)Cn2cnc3sc(C)c(C)c3c2=O)nc1C	260	12.2% (inactive)	-12.7% (inactive)	112%	-61.8% (inactive)	109%	-0.565 (inactive)	-1.6e-06 (inactive)	0.00606 (inactive)	16.7% (inactive)	24.7% (inactive)
N#Cc1cnc2sc3ccccc3n2c1=N	332	-12.6% (inactive)	5.1% (inactive)	119%	-14.8% (inactive)	106%	-0.554 (inactive)	7.2e-06 (inactive)	0.00378 (inactive)	-9.74% (inactive)	-37.6% (inactive)
N#C/C(C(=O)c1ccccc1)=C1/CCCN1	328	0.4% (inactive)	-10.6% (inactive)	109%	-66.4% (inactive)	134%	-0.567 (inactive)	-5.4e-05 (inactive)	0.00513 (inactive)	4.87% (inactive)	-17.4% (inactive)
O=S(=O)(Nc1cccc2ncccc12)c1cccs1	469	-38% (inactive)	-0.2% (inactive)	67.2%	39.3% (inactive)	23.8%	-0.486 (inactive)	2.1e-05 (inactive)	0.0108 (active)	-7.18% (inactive)	-3.78% (inactive)
Cn1c(-c2ccc(F)cc2)cnc1NCc1ccccc1	710	-2.3% (inactive)	21% (inactive)	74.6%	-25.9% (inactive)	125%	-0.471 (inactive)	-3e-06 (inactive)	0.0028 (inactive)	6.58% (inactive)	-8.43% (inactive)
Cc1ccc(OC(=O)NC2CCS(=O)(=O)C2)cc1C (centres undefined)	395	-0.3% (inactive)	-6.1% (inactive)	98.6%	-107% (inactive)	116%	-0.617 (inactive)	-2.5e-07 (inactive)	0.00398 (inactive)	12.7% (inactive)	17.3% (inactive)
COc1ccccc1-n1c(SCC(N)=O)nnc1-c1ccccc1	737	19.3% (inactive)	-24.2% (inactive)	106%	-0.4% (inactive)	80.6%	-0.484 (inactive)	-3.5e-05 (inactive)	0.00627 (inactive)	13.3% (inactive)	23.1% (inactive)
CCCOc1ccc([C@@H]2C3CN(C(=O)OCC)CC=C3C(C#N)=C(N)C2(C#N)C#N)cc1OC (some centres undefined)	743	-23.3% (inactive)	14.7% (inactive)	102%	-44.9% (inactive)	112%	-0.237 (inactive)	-2.5e-05 (inactive)	0.00528 (inactive)	11% (inactive)	-2.37% (inactive)
O=C1CN(C(=O)CN2CCCC2)C(c2ccccc2)c2cc(Br)ccc2N1 (centres undefined)	393	-1.2% (inactive)	-15.4% (inactive)	83.1%	-23.4% (inactive)	123%	-0.512 (inactive)	-6.6e-05 (inactive)	0.00427 (inactive)	-0.203% (inactive)	21.9% (inactive)
Nc1cc(-c2ccccc2)ccc1O	329	6.3% (inactive)	33.9% (active)	88.4%	-40.6% (inactive)	103%	-0.314 (inactive)	-1.6e-05 (inactive)	0.00771 (inactive)	-0.254% (inactive)	1.06% (inactive)
Cc1ccc(-c2[nH]nc3c2C(c2ccoc2)C(C#N)=C(N)O3)cc1C (centres undefined)	853	3.6% (inactive)	7.7% (inactive)	92.5%	-111% (inactive)	126%	-0.474 (inactive)	-5.3e-05 (inactive)	0.00509 (inactive)	23.8% (inactive)	16.8% (inactive)
COc1ccccc1N1CCN(c2nc3ccccc3nc2C(C#N)C(=O)OC(C)C)CC1 (centres undefined)	518	1% (inactive)	-12.2% (inactive)	119%	-72.9% (inactive)	191%	-0.523 (inactive)	-0.000323 (inactive)	0.00467 (inactive)	-13.1% (inactive)	-6.25% (inactive)
Cc1csc(OCc2ccc(C#N)cc2)n1	636	-4.4% (inactive)	-1.8% (inactive)	97.8%	-4.8% (inactive)	114%	-0.6 (inactive)	-3.4e-05 (inactive)	0.0082 (inactive)	7.71% (inactive)	5.79% (inactive)
Cc1ccc(-c2cc(C(=O)NCc3ccc4c(c3)OCO4)no2)cc1	382	0.3% (inactive)	8.6% (inactive)	92.9%	17% (inactive)	101%	-0.315 (inactive)	-6.4e-05 (inactive)	0.00532 (inactive)	-10.4% (inactive)	-26.2% (inactive)
CCCCNS(=O)(=O)c1ccc(OC)c2ncccc12	568	4.1% (inactive)	16.3% (inactive)	115%	-1.9% (inactive)	93%	-0.337 (inactive)	-4.1e-05 (inactive)	0.00627 (inactive)	-12.5% (inactive)	-11.5% (inactive)
Cc1ccc(S(=O)(=O)N2CCOCC2)cc1C(=O)Nc1ccccn1	542	-49% (inactive)	-23.1% (inactive)	106%	-75.1% (inactive)	111%	-0.346 (inactive)	-3.9e-05 (inactive)	0.00587 (inactive)	7.52% (inactive)	12% (inactive)
COc1ccc(NCc2nnc(SCC(=O)Nc3cc(C)cc(C)c3)o2)cc1	396	-1.1% (inactive)	8.7% (inactive)	101%	36.7% (inactive)	79.5%	-0.4 (inactive)	-0.000139 (inactive)	0.00688 (inactive)	11% (inactive)	22.6% (inactive)
Cc1c(C(=O)O)sc2ncn(C)c(=O)c12	745	2.8% (inactive)	-9% (inactive)	116%	21% (inactive)	106%	-0.553 (inactive)	-2.2e-05 (inactive)	0.00525 (inactive)	2.12% (inactive)	-1.59% (inactive)
